Calls of active or inactive are those of the source. The calls are words filed in the database; no cut-off is given here. Starred links: 1 amine or outer side, 2 acyl side, 3 side chain; linkers in the order of their positions; H or OH if unused. Positions of bridges follow the written chain, without caps; N, C: chain ends. Non-standard residues stand in square brackets, D forms with d. Residues, ends and D or L forms follow the SMILES beside them. Chains are numbered I, II in the order given. *: point of attachment. X1 = CCCCCCCCCCCCCCCC(=O)NCCCN1C(=O)CC(*)C1=O; X3 = N[C@@H](Cc1ccccc1)CN(CC(=O)[*:2])[*:1]; X2 = O=C1CC([*:1])C(=O)N1CCCC(=O)[*:2]
How the values were obtained:
Assay type in all cases: cell-based
[1] = target: T1, Delta-type opioid receptor (Homo sapiens, UniProt P41143); experiment: Agonist activity at DOP (unknown origin) expressed in SH-SY5Y cell membranes co-expressing beta-arrestin2-RGFP protein assessed as induction of beta-arrestin2 activation incubated for 15 mins by BRET assay
T1 sequence (P41143 whole entry): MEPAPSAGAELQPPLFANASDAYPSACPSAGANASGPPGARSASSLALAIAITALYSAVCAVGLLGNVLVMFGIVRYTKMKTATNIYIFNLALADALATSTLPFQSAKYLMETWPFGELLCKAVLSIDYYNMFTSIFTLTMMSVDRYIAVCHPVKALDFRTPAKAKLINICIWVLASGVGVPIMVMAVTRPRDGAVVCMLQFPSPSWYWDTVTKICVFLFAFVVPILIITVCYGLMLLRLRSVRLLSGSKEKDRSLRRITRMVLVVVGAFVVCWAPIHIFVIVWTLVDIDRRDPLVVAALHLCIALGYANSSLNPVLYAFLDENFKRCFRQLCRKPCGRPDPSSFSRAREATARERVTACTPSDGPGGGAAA
How it was run: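 Whole SH-SY5Y cells stably co-expressing delta-RLuc and β-arrestin 2-RGFP, plated 24 h earlier (100,000 cells/well), in PBS with MgCl2 0.5 mM and CaCl2 0.9 mM. Coelenterazine 5 μM final added 15 min before reading. BRET ratio read 15 min after agonist at room temperature. Efficacy and CR relative to deltorphin A. Five experiments in duplicate.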

Mu-type opioid receptor [2] = target: T2, Mu-type opioid receptor (Homo sapiens, UniProt P35372); experiment: Agonist activity at MOP (unknown origin) expressed in SH-SY5Y cell membranes co-expressing beta-arrestin2-RGFP protein assessed as induction of beta-arrestin2 activation incubated for 15 mins by BRET assay
T2 sequence (P35372 whole entry): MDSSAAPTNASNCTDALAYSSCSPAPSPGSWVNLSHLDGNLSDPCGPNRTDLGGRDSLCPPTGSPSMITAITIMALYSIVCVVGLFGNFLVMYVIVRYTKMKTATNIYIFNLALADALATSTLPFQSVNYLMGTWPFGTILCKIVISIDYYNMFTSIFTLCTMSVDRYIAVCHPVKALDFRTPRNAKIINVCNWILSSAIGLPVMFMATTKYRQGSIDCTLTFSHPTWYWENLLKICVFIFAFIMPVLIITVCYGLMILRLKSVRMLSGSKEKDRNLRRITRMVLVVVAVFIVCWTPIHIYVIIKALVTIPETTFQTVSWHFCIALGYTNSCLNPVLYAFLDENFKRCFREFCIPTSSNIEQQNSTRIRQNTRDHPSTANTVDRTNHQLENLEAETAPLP

[3] = target: T1, Delta-type opioid receptor; experiment: (§1) Bias factor, selectivity for agonist activity at DOP (unknown origin) expressed in SH-SY5Y cell membranes co-expressing beta-arrestin2-RGFP protein assessed as induction of beta-arrestin2 activation to agonist activity at NOP (unknown origin) expressed in SH-SY5Y cell membranes co-expressing Gbeta1-RGFP protein assessed as induction of G protein activation
How it was run: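 Concentration–response curves from delta G protein (membrane) and β-arrestin 2 (whole cell) BRET assays fitted to the Black–Leff operational model. Bias factor = Δlog(τ/KA) G protein minus Δlog(τ/KA) β-arrestin 2, with deltorphin A as the unbiased reference. Mean of at least five experiments, with 95% confidence limits.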

Mu-type opioid receptor [4] = target: T2, Mu-type opioid receptor; experiment: Agonist activity at MOP (unknown origin) expressed in SH-SY5Y cell membranes co-expressing Gbeta1-RGFP protein assessed as induction of G protein activation incubated for 15 mins by BRET assay
[5] = target: T1, Delta-type opioid receptor; experiment: Agonist activity at DOP (unknown origin) expressed in SH-SY5Y cell membranes co-expressing Gbeta1-RGFP protein assessed as induction of G protein activation incubated for 15 mins by BRET assay
How it was run: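 Membranes (3 μg protein) from SH-SY5Y cells stably co-expressing delta-RLuc and Gβ1-RGFP, in DPBS. Ligands in PBS–BSA 0.01%, coelenterazine 5 μM final, room temperature. BRET ratio (RGFP 510 nm/RLuc 460 nm CPS minus vehicle) read 15 min after agonist. Efficacy relative to deltorphin A run on every plate; CR versus deltorphin A EC50. Five experiments in duplicate.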

Nociceptin receptor [6] = target: T3, Nociceptin receptor (Homo sapiens, UniProt P41146); experiment: Agonist activity at NOP (unknown origin) expressed in HEK293 cell membranes co-expressing Gbeta1-RGFP protein assessed as induction of G protein activation incubated for 15 mins by BRET assay
T3 sequence (P41146 whole entry): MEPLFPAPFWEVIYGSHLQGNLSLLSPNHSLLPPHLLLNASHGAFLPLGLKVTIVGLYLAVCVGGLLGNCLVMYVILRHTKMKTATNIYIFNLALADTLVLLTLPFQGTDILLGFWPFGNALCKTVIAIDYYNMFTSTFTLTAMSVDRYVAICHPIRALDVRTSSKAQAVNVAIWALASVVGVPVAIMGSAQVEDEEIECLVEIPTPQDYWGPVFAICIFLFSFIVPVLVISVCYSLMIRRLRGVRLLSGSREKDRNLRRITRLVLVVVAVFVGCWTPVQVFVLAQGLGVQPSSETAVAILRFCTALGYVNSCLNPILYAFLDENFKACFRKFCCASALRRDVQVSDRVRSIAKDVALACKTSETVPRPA
How it was run: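 Membranes (3 μg protein) from HEK293 cells stably co-expressing NOP-RLuc and Gβ1-RGFP, in DPBS. Coelenterazine 5 μM final; ligands in PBS–BSA 0.01%. BRET ratio (RGFP 510 nm / RLuc 460 nm) read 15 min after agonist, room temperature. Values are vehicle-subtracted stimulated BRET ratio. Mean of five experiments in duplicate.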

Nociceptin receptor [7] = target: T3, Nociceptin receptor; experiment: Antagonist activity at NOP (unknown origin) expressed in HEK293 cell membranes co-expressing Gbeta1-RGFP protein assessed as reduction in N/OFQ(1-13)-NH2-induced induction of G protein activation pre-incubated for 15 mins before stimulation with N/OFQ(1-13)-NH2 for 15 mins by BRET assay; details: read-out: pA2 (converted)
Nociceptin receptor [8] = target: T3, Nociceptin receptor; experiment: Agonist activity at NOP (unknown origin) […] assessed as induction of beta-arrestin2 activation incubated for 15 mins by BRET assay
Nociceptin receptor [9] = target: T3, Nociceptin receptor; experiment: Antagonist activity at NOP (unknown origin) expressed in HEK293 cell membranes co-expressing beta-arrestin2-RGFP protein assessed as reduction in N/OFQ(1-13)-NH2-induced induction of beta-arrestin2 activation pre-incubated for 15 mins before stimulation with N/OFQ(1-13)-NH2 for 15 mins by BRET assay; details: read-out: pA2 (converted)
Nociceptin receptor [10] = target: T3, Nociceptin receptor; experiment: as §1, with “NOP” for “DOP”, “HEK293” for “SH-SY5Y”
How it was run: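 Concentration–response curves in the NOP G protein and β-arrestin 2 BRET assays were fitted to the Black–Leff operational model. Mean of at least five experiments with 95% confidence limits.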

Row | Compound | EC50 [1] | EC50 (Mu-type opioid receptor [2]) | Selectivity ratio [3] | EC50 (Mu-type opioid receptor [4]) | EC50 [5] | EC50 (Nociceptin receptor [6]) | EC50 (Nociceptin receptor [8]) | Selectivity Index (Nociceptin receptor [10]) | also measured
1 | CCCCCCCCCCCCCCCC(=O)NCCCN1C(=O)CC(SC[C@H](NC(=O)[C@H](CC(=O)O)NC(=O)[C@H](CCSC)NC(=O)[C@H](CC(C)C)NC(=O)[C@H](Cc2c[nH]cn2)NC(=O)[C@H](Cc2ccccc2)NC(=O)[C@@H](CCSC)NC(=O)[C@@H](N)Cc2ccc(O)cc2)C(N)=O)C1=O (stereo not given in full) (H-Y[dM]FHLMDC(X1)-NH2) | 22.4 nM | 38 nM | 1.06 | 51.3 nM | 2.04 nM |  |  |  | 
2 | C[C@H](NC(=O)CNC(=O)[C@@H](NC(=O)[C@H](Cc1ccccc1)NC(=O)CNC(=O)CNC[C@@H](N)Cc1ccccc1)[C@@H](C)O)C(=O)N[C@@H](CCCN=C(N)N)C(=O)N[C@@H](CCCCN)C(=O)N[C@@H](CO)C(=O)N[C@@H](C)C(=O)N[C@@H](CCCN=C(N)N)C(=O)N[C@@H](CCCCN)C(N)=O (H-[X3]GFTGARKSARK-NH2) |  |  |  |  |  | 8.91 nM |  |  | Kb (Nociceptin receptor [7]): 5.89 nM; pEC50 (Nociceptin receptor [8]; HEK293): inactive; Kb (Nociceptin receptor [9]): 14.8 nM
3 | CSCC[C@H](NC(=O)[C@H](CC(C)C)NC(=O)[C@H](Cc1c[nH]cn1)NC(=O)[C@H](Cc1ccccc1)NC(=O)[C@@H](CCSC)NC(=O)[C@@H](N)Cc1ccc(O)cc1)C(=O)N[C@@H](CC(=O)O)C(=O)O (H-Y[dM]FHLMD-OH) | 14.8 nM |  | 0 |  | 26.3 nM |  |  |  | 
4 | CCCCCCCCCCCCCCCC(=O)NCCCN1C(=O)CC(SC[C@H](NC(=O)[C@H](CC(C)C)NC(=O)[C@H](Cc2ccccc2)NC(=O)CNC(=O)CNC(=O)[C@@H](N)Cc2ccc(O)cc2)C(N)=O)C1=O (stereo not given in full) (H-YGGFLC(X1)-NH2) | 132 nM | 229 nM | 1.7 | 4.07 nM | 8.13 nM |  |  |  | 
5 | CCCCCCCCCCCCCCCC(=O)NCCCN1C(=O)CC(SC[C@H](NC(=O)[C@H](CO)NC(=O)[C@@H]2CCCN2C(=O)[C@H](Cc2ccc(O)cc2)NC(=O)CNC(=O)[C@H](Cc2ccccc2)NC(=O)[C@@H](C)NC(=O)[C@@H](N)Cc2ccc(O)cc2)C(N)=O)C1=O (stereo not given in full) | 617 nM | 11 nM |  | 1.45 nM | 58.9 nM |  |  |  | 
6 | C[C@H](NC(=O)CNC(=O)[C@@H](NC(=O)[C@H](Cc1ccccc1)NC(=O)CNC(=O)CNC(=O)[C@@H](N)Cc1ccccc1)[C@@H](C)O)C(=O)N[C@@H](CCCNC(=N)N)C(=O)N[C@@H](CCCCN)C(=O)N[C@@H](CO)C(=O)N[C@@H](C)C(=O)N[C@@H](CCCNC(=N)N)C(=O)N[C@@H](CCCCN)C(=O)N[C@@H](CSC1CC(=O)N(CCCC(=O)NCC(=O)N[C@@H](CC(=O)O)C(=O)NCC(=O)N[C@@H](CC(=O)O)C(=O)NCC(=O)N[C@@H](CC(=O)O)C(=O)NCC(=O)N[C@@H](CC(=O)O)C(=O)NCC(=O)N[C@@H](CC(=O)O)C(=O)NCC(=O)N[C@@H](CC(=O)O)C(N)=O)C1=O)C(N)=O (stereo not given in full) (I: H-FGGFTGARKSARKC-NH2 / II: GDGDGDGDGDGD-NH2; linker I:14-II:N via X2) |  |  |  |  |  | 17.8 nM | 49 nM | 0.81 | 
7 | H-FGAFTGARKSARK-NH2 |  |  |  |  |  | 13.2 nM | 28.8 nM | -0.21 | 
8 | H-FGGFAGARKSARK-NH2 |  |  |  |  |  | 75.9 nM | 741 nM | 0.4 | 

Source: ChEMBL document CHEMBL4665800, “Biased Agonism at Nociceptin/Orphanin FQ Receptors: A Structure Activity Study on N/OFQ(1-13)-NH” (J Med Chem, 2020)
